This passage reports MIC results from ChEMBL document CHEMBL5107963, “Design, synthesis and anti-mycobacterial evaluation of imidazo[1,2-a]pyridine analogues” (RSC Med Chem, 2022).

Values after ≈ are worked out from the molar mass of the structure shown.

This test deals with Mycobacterium tuberculosis. As to the kind of experiment: Anti-mycobacterial activity against Mycobacterium tuberculosis H37Rv incubated for 5 days by alamar blue assay. The settings on record: 120 h, time 5 day. It is filed as functional. The gist of the method: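 Inoculum from Löwenstein-Jensen culture suspended in Middlebrook 7H9 broth with 0.2% glycerol and 10% OADC, diluted 1:20. Compounds serially diluted in 7H9, final 100 to 0.4 µg/ml. Sealed plates incubated 37°C for 5 days, then Alamar Blue/10% Tween 80 (1:1) added for 24 h. Blue = no growth, pink = growth; MIC is lowest concentration preventing blue-to-pink change.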
(In general: The colour change of resazurin is a common sign of viable cells or microbes.)
For orientation: MIC means the least concentration at which growth counts as inhibited. With `COc1ccc(-c2cn3cc(C4=CCN(S(=O)(=O)C5CCCC5)CC4)ccc3n2)cc1OC`, it took 25 µg/mL (≈ 53.5 µM) to inhibit growth (MIC).

On to `COc1ccc(-c2cn3cc(C4=CCN(C(=O)C5CCCCC5)CC4)ccc3n2)cc1OC`, for which the MIC worked out at 50 µg/mL (≈ 112 µM). In turn, `COc1ccc(-c2cn3cc(C4=CCN(C(=O)c5cccc(F)c5)CC4)ccc3n2)cc1OC` came in with an MIC of 50 µg/mL (≈ 109 µM). Next, `COc1ccc(-c2cn3cc(C4=CCN(C(=O)C5CC5)CC4)ccc3n2)cc1OC`: 50 µg/mL (≈ 124 µM); `COc1ccc(-c2cn3cc(C4=CCN(S(=O)(=O)c5ccc(C(F)(F)F)cc5)CC4)ccc3n2)cc1OC`: 6.25 µg/mL (≈ 11.5 µM); `COc1ccc(-c2cn3cc(C4=CCN(S(=O)(=O)c5ccc(C)cc5)CC4)ccc3n2)cc1OC`: 25 µg/mL (≈ 51.1 µM). Next, `COc1ccc(-c2cn3cc(C4=CCN(C(=O)c5ccc(F)cc5)CC4)ccc3n2)cc1OC`: 25 µg/mL (≈ 54.6 µM); `COc1ccc(-c2cn3cc(C4=CCN(S(=O)(=O)c5ccccc5)CC4)ccc3n2)cc1OC`: 25 µg/mL (≈ 52.6 µM). Next, `COc1ccc(-c2cn3cc(C4=CCN(C(=O)c5cocn5)CC4)ccc3n2)cc1OC`: 50 µg/mL (≈ 116 µM); `COc1ccc(-c2cn3cc(C4=CCN(C(=O)c5cccc(C(F)(F)F)c5)CC4)ccc3n2)cc1OC`: 12.5 µg/mL (≈ 24.6 µM); `COc1ccc(-c2cn3cc(C4=CCN(C(=O)c5ccco5)CC4)ccc3n2)cc1OC`: 50 µg/mL (≈ 116 µM).

Take `COc1ccc(-c2cn3cc(C4=CCN(S(=O)(=O)C5CC5)CC4)ccc3n2)cc1OC`: the minimal inhibitory concentration (MIC) amounted to 12.5 µg/mL (≈ 28.4 µM). The compound `COc1ccc(-c2cn3cc(C4=CCN(S(=O)(=O)c5ccc(C(C)=O)cc5)CC4)ccc3n2)cc1OC` returned an MIC of 6.25 µg/mL (≈ 12.1 µM). As to `COc1ccc(-c2cn3cc(C4=CCN(C(=O)c5ccccn5)CC4)ccc3n2)cc1OC`, the minimum inhibitory concentration (MIC) worked out at 100 µg/mL (≈ 227 µM). Against the preceding compound, the MIC is about 16-fold higher. The same measure for `COc1ccc(-c2cn3cc(C4=CCN(S(=O)(=O)c5ccc(Cl)s5)CC4)ccc3n2)cc1OC`: 6.25 µg/mL (≈ 12.1 µM); for `COc1ccc(-c2cn3cc(C4=CCN(C(=O)c5cccs5)CC4)ccc3n2)cc1OC`: 25 µg/mL (≈ 56.1 µM). Next, `COc1ccc(-c2cn3cc(C4=CCN(C(C)=O)CC4)ccc3n2)cc1OC`: over 100 µg/mL; `COc1ccc(-c2cn3cc(C4=CCN(S(=O)(=O)c5ccc(Cl)cc5)CC4)ccc3n2)cc1OC`: 6.25 µg/mL (≈ 12.3 µM); `COc1ccc(-c2cn3cc(C4=CCN(C(=O)COCc5ccccc5)CC4)ccc3n2)cc1OC`: 50 µg/mL (≈ 103 µM). Next, `COc1ccc(-c2cn3cc(C4=CCN(S(=O)(=O)c5ccc(Br)cc5)CC4)ccc3n2)cc1OC`: 6.25 µg/mL (≈ 11.3 µM); `COc1ccc(-c2cn3cc(C4=CCN(S(=O)(=O)c5ccc(C(C)(C)C)cc5)CC4)ccc3n2)cc1OC`: 6.25 µg/mL (≈ 11.8 µM).

`COc1ccc(-c2cn3cc(C4=CCN(S(=O)(=O)c5ccc(Br)s5)CC4)ccc3n2)cc1OC` gave an MIC of 3.12 µg/mL (≈ 5.58 µM). The same measure for `COc1ccc(-c2cn3cc(C4=CCN(S(=O)(=O)c5ccc(F)cc5)CC4)ccc3n2)cc1OC`: 6.25 µg/mL (≈ 12.7 µM); for `CCS(=O)(=O)N1CC=C(c2ccc3nc(-c4ccc(OC)c(OC)c4)cn3c2)CC1`: 12.5 µg/mL (≈ 29.2 µM); for `CCCS(=O)(=O)N1CC=C(c2ccc3nc(-c4ccc(OC)c(OC)c4)cn3c2)CC1`: 12.5 µg/mL (≈ 28.3 µM). Next, `COc1ccc(-c2cn3cc(C4=CCN(S(=O)(=O)C5CCCCC5)CC4)ccc3n2)cc1OC`: 25 µg/mL (≈ 51.9 µM); `COc1ccc(-c2cn3cc(C4=CCN(S(=O)(=O)c5ccc([N+](=O)[O-])cc5)CC4)ccc3n2)cc1OC`: 6.25 µg/mL (≈ 12 µM). The same measure for `COc1ccc(-c2cn3cc(C4=CCN(C(=O)c5ccccc5F)CC4)ccc3n2)cc1OC`: 6.25 µg/mL (≈ 13.7 µM). Turning to `COc1ccc(-c2cn3cc(C4=CCN(C(=O)C(C)(C)C)CC4)ccc3n2)cc1OC`, the MIC is 100 µg/mL (≈ 238 µM).

`Nc1ccc(C(=O)O)c(O)c1` [AMINOSALICYLIC ACID] had an MIC of 12.5 µg/mL (≈ 81.6 µM). `CC[C@@H](CO)NCCN[C@@H](CC)CO` [ETHAMBUTOL] gave an MIC of 6.25 µg/mL (≈ 30.6 µM).
